This is an account of results in ChEMBL document CHEMBL1124420, “Structure-activity relationships of pyrimidine nucleosides as antiviral agents for human immunodeficiency virus type 1 in peripheral blood mononuclear cells” (J Med Chem, 1989).

A short description of assay [1]: Cytotoxic effect in uninfected human peripheral blood mononuclear (PBM) cells.
Assay [2] concerns Human immunodeficiency virus 1. Nature of the assay: Antiviral activity against HIV I strain (LAV) in human peripheral blood mononuclear (PBM) cells. Format: functional, organism-based. In short, it runs like this:
(§1)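 Human PBM cells from normal donors, mitogen-stimulated for 3 days (10⁶ cells/mL), were infected with HIV-1 LAV at about 100 TCID₅₀/mL. Drugs at various concentrations were added about 45 min post-infection, in fungizone-free medium. On day 5, virus was pelleted from the clarified supernatant and its reverse transcriptase activity measured. EC₅₀ came from the median effect method, and active compounds were retested with different donor cells.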

The nature of assay [3]: Antiviral activity against HIV I strain (LAV) in human peripheral blood mononuclear (PBM) cells; Range is 68.3 - 79.9. Format: functional. In short, it runs like this: as §1
A short description of assay [4]: Antiviral activity against HIV I strain (LAV) in human peripheral blood mononuclear (PBM) cells; Range is 0.002 - 0.009. It is filed as functional. In short, it runs like this:
as §1

Assay [5] can be described thus: Antiviral activity against HIV I strain (LAV) in human peripheral blood mononuclear (PBM) cells; Range is 0.66 - 1.19. Format: functional. In short, it runs like this:
as §1

A short description of assay [6]: Antiviral activity against HIV I strain (LAV) in human peripheral blood mononuclear (PBM) cells; Range is 0.056 - 1.00. Format: functional. In short, it runs like this: as §1
Assay [7] can be described thus: Antiviral activity against HIV I strain (LAV) in human peripheral blood mononuclear (PBM) cells; Range is 0.081 - 0.22. It is filed as functional. In short, it runs like this:
as §1

Assay [8] deals with Moloney murine leukemia virus. The assay can be described thus: Antiviral activity against Moloney murine leukemia virus. Format: functional. As to conditions: read-out: ED50 (the source's name).
A short description of assay [9]: Antiviral activity against HIV I strain (LAV) in human peripheral blood mononuclear (PBM) cells; Range is 0.18 - 0.46. It is filed as functional.
Assay [10] in a line: Antiviral activity against HIV-1 in human peripheral blood mononuclear (PBM) cells. It is filed as functional. As to conditions: read-out: ED50 (the source's name).
Assay [11] can be described thus: Antiviral activity against HIV I strain (LAV) in human peripheral blood mononuclear (PBM) cells; Range is 0.009 - 0.04. Format: functional. In short, it runs like this: as §1

With `CCCc1cn(C2C[C@@H](N=[N+]=[N-])[C@@H](CO)O2)c(=O)[nH]c1=O` (stereo partly specified), in assay [1], the IC50 – broadly, the midpoint of a concentration-inhibition curve – was greater than 100 µM. Besides, the EC50 in [2] was 63 µM.
The like results for `CCc1cn([C@H]2CC[C@@H](CO)O2)c(=O)[nH]c1=O` were, in that order, greater than 100 µM and 4.9 µM.
The corresponding values for `CCc1cn(C2C[C@@H](N)[C@@H](CO)O2)c(=O)[nH]c1=O` (stereo partly specified) are greater than 100 µM and 54.9 µM.
The like results for `OC[C@@H]1C=C[C@H](c2cnc(O)nc2O)O1` were, in that order, greater than 100 µM and greater than 100 µM.
The compound `O=c1ccn([C@H]2C=C[C@@H](CO)O2)c(=O)[nH]1` displayed an IC50 in assay [1] greater than 100 µM. In assay [3], the EC50 worked out at 68.3 µM.
Turning to `Cc1cn([C@H]2C[C@H](N=[N+]=[N-])[C@@H](CO)O2)c(=O)[nH]c1=O` [ZIDOVUDINE], half-maximal inhibition in assay [1] (IC50) required 200 µM. The compound further displayed an EC50 in assay [4] of 0.002 µM.
As for `Cc1cn([C@H]2C[C@H](I)[C@@H](CO)O2)c(=O)[nH]c1=O`, the IC50 in [1] was greater than 100 µM. This compound displayed an EC50 in assay [2] of 46.3 µM.
On to `CCc1cn([C@H]2C=C[C@@H](CO)O2)c(=O)[nH]c1=O`, for which, in [1], the IC50 was greater than 100 µM. The EC50 in assay [2] amounted to 75.7 µM.
The corresponding values for `[N-]=[N+]=N[C@@H]1CC(n2cc(/C=C/Br)c(=O)[nH]c2=O)O[C@@H]1CO` (stereo partly specified) are greater than 100 µM and greater than 100 µM.
The corresponding values for `Cc1cn([C@H]2C[C@H](O)[C@@H](CN=[N+]=[N-])O2)c(=O)[nH]c1=O` are greater than 100 µM and 8.6 µM.
The corresponding values for `Cc1cn([C@H]2CC[C@@H](CO)O2)c(=O)[nH]c1=O` are greater than 100 µM and 0.17 µM.
In assay [1], `[N-]=[N+]=N[C@H]1C[C@H](n2ccc(N)nc2=O)O[C@@H]1CO` registered an IC50 greater than 400 µM. For the same compound, the EC50 in assay [5] was 0.66 µM.
On to `[N-]=[N+]=N[C@@H]1CC(c2cnc(O)nc2O)O[C@@H]1CO` (stereo partly specified), for which the IC50 in assay [1] was greater than 100 µM. The compound further gave an EC50 in [2] greater than 100 µM.
Take `CCc1cn([C@H]2C[C@H](N=[N+]=[N-])[C@@H](CO)O2)c(=O)[nH]c1=O`: the IC50 in assay [1] is 1000 µM. Also, in assay [6], the EC50 is 0.056 µM.
`Cc1cn([C@H]2C[C@H](N=[N+]=[N-])[C@@H](CO)O2)c(=O)nc1N` registered an IC50 in assay [1] greater than 200 µM. For the same compound, the EC50 in assay [7] was 0.081 µM.
As for `[N-]=[N+]=N[C@@H]1CC(n2cc(I)c(=O)[nH]c2=O)O[C@@H]1CO` (stereo partly specified), the half-inhibitory concentration (IC50) in [1] was greater than 100 µM. Moreover, the EC50 in [2] worked out at 1.14 µM.
In turn, `NC[C@H]1OC(n2ccc(=O)[nH]c2=O)C[C@H]1O` (stereo partly specified) returned an IC50 in [1] greater than 100 µM. The compound also yielded an EC50 in assay [2] greater than 100 µM.
As to `Cc1cn([C@H]2C[C@H](N)[C@@H](CO)O2)c(=O)[nH]c1=O` [3-AMINO- 3-DEOXYTHYMIDINE], in assay [1], the IC50 was greater than 100 µM. This compound also displayed an EC50 in assay [2] greater than 100 µM.
Compound `[N-]=[N+]=N[C@H]1C[C@H](n2ccc(=O)[nH]c2=O)O[C@@H]1CO` [NAVURIDINE] showed an IC50 in [1] of 1000 µM. The EC50 worked out at 52 µM in assay [8], 0.18 µM in [9] and 0.178 µM in assay [10].
For `CCc1cn(C2C[C@@H](O)[C@@H](CN)O2)c(=O)[nH]c1=O` (stereo partly specified), the IC50 in assay [1] was greater than 10 µM. This compound yielded an EC50 in assay [2] of 94.3 µM.
The corresponding values for `Nc1ncc([C@H]2CC[C@@H](CO)O2)c(O)n1` are greater than 100 µM and greater than 100 µM.
Take `O=c1ccn(C2C[C@@H](I)[C@@H](CO)O2)c(=O)[nH]1` (stereo partly specified): the IC50 in assay [1] was greater than 100 µM. The same compound had an EC50 in assay [2] of 12.1 µM.
In the case of `O=c1ccn([C@H]2CC[C@@H](CO)O2)c(=O)[nH]1`, in assay [2], the EC50 is 96.8 µM.
Take `CCc1cn(C2C[C@@H](O)[C@@H](CN=[N+]=[N-])O2)c(=O)[nH]c1=O` (stereo partly specified): in assay [1], the IC50 is greater than 100 µM. Also, in assay [2], the EC50 is greater than 100 µM.
As for `Cc1cn([C@H]2C=C[C@@H](CO)O2)c(=O)[nH]c1=O` [STAVUDINE], it took 70 µM to reach half-maximal inhibition in [1] (IC50). This compound came in with an EC50 in assay [11] of 0.009 µM.
As for `[N-]=[N+]=N[C@H]1C[C@H](n2cc(Br)c(=O)[nH]c2=O)O[C@@H]1CO`, the IC50 in assay [1] was greater than 100 µM. The EC50 in [2] amounted to 1.04 µM.
The corresponding values for `[N-]=[N+]=NC[C@H]1OC(n2ccc(=O)[nH]c2=O)C[C@H]1O` (stereo partly specified) are greater than 100 µM and greater than 100 µM.
The like results for `Cc1cn([C@H]2C[C@H](O)[C@@H](CN)O2)c(=O)[nH]c1=O` were, in that order, greater than 100 µM and 77.4 µM.
`N[C@H]1C[C@H](n2ccc(=O)[nH]c2=O)O[C@@H]1CO` showed an IC50 in assay [1] greater than 100 µM. The compound further came in with an EC50 in assay [2] of 60 µM.
Take `CCc1cn(C2C[C@@H](I)[C@@H](CO)O2)c(=O)[nH]c1=O` (stereo partly specified): the 50% inhibitory concentration (IC50) in assay [1] was greater than 100 µM. Also, the EC50 in assay [2] turned out to be 86 µM.
